Test results: ChEMBL document CHEMBL1142562, “Four new neuroprotective dihydropyranocoumarins from Angelica gigas” (2005)

What was measured:
Format in all cases: functional
Details in all cases: read-out: Activity
[1] = Neuroprotective effect against glutamate-stimulated rat cortical cells assessed as cell viability at 10 uM after 1 hr by LDH assay relative to control
In short: (§1)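 Mixed neuron–glia cortical cultures from Sprague-Dawley fetal rats (17-19 days old), matured ≥2 weeks and used at 17 days in vitro. Cultures were washed with DMEM and pretreated 1 h with compound in DMSO (0.1% final), then given 100 µM glutamate for 24 h. Viability was read as LDH efflux and expressed as % protection relative to control and glutamate-only cultures. Mean ± STD of three experiments, 5-6 cultures each.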

[2] = Neuroprotective effect against glutamate-stimulated rat cortical cells assessed as cell viability at 0.1 uM after 1 hr by LDH assay relative to control; in short: as §1
[3] = Neuroprotective effect against glutamate-stimulated rat cortical cells assessed as cell viability at 1 uM after 1 hr by LDH assay relative to control; in short: as §1

| Structure (SMILES) | viability at 10 µM [1] [%] | viability at 0.1 µM [2] [%] | viability at 1 µM [3] [%] |
| --- | --- | --- | --- |
| C/C(=C\CO)C(=O)O[C@H]1Cc2cc3ccc(=O)oc3cc2OC1(C)C | 1.2 | 33.2 | 19.9 |
| C/C(=C\C(=O)O[C@H]1Cc2cc3ccc(=O)oc3cc2OC1(C)C)CO | 35.1 | 38.4 | 34.1 |
| C[C@@H]1O[C@]1(C)C(=O)O[C@H]1Cc2cc3ccc(=O)oc3cc2OC1(C)C | 49 | 70 | 52.5 |
| C[C@H]1O[C@@]1(C)C(=O)O[C@H]1Cc2cc3ccc(=O)oc3cc2OC1(C)C | 56.7 | 47.5 | 61.1 |
| N#Cc1cc2c(cc1[N+](=O)[O-])=NC(=O)C(=O)N=2 | 50.5 | 29 | 40.5 |
| NC(CCCP(=O)(O)O)C(=O)O (racemic) | 39 | 10 | 25 |
| CC1(C)Oc2cc3oc(=O)ccc3cc2C[C@@H]1O [DECURSINOL] | 40.7 | 33.4 | 69.6 |
| CC(C)=CC(=O)O[C@H]1Cc2cc3ccc(=O)oc3cc2OC1(C)C [DECURSIN] | 65.1 | 39 | 50 |
| C[C@]12N[C@H](Cc3ccccc31)c1ccccc12 [DIZOCILPINE] | 70 | 54 | 65 |
